The source made the active and inactive calls. The rule behind the calls is not given here.
Key:
[1] = target: Adenosine receptor A3 (Homo sapiens) (UniProt P0DMS8); experiment: Displacement of [125I]AB-MECA from human recombinant adenosine A3 receptor expressed in HEK293 cells assessed as remaining radioligand binding at 10 uM after 120 mins by scintillation counting method relative to control; type: cell-based
[2] = target: Beta-1 adrenergic receptor (Homo sapiens) (UniProt P08588); experiment: Displacement of (-)-[3H]CGP-12177 from human recombinant adrenergic beta1 receptor expressed in HEK293 cells assessed as remaining radioligand binding at 10 uM after 60 mins by scintillation counting method relative to control; type: cell-based
[3] = target: Kappa-type opioid receptor (Rattus norvegicus) (UniProt P34975); experiment: Displacement of [3H]U-69593 from rat recombinant kappa opioid receptor expressed in CHO cells assessed as remaining radioligand binding at 10 uM after 60 mins by scintillation counting method relative to control; type: cell-based
[4] = target: T1, Transient receptor potential cation channel subfamily A member 1 (Rattus norvegicus, UniProt Q6RI86); experiment: Antagonist activity at rat TRPA1 expressed in tetracycline-inducible T-REx expression system transfected CHO cells assessed as inhibition of AITC-induced Ca2+ influx preincubated for 2 mins followed by AITC addition measured for 2 mins by Fluo-4 dye based FLIPR assay; type: cell-based
[5] = Apparent intrinsic clearance in human liver microsomes; type: ADME; settings: read-out: CLH(app)
[6] = target: 5-hydroxytryptamine receptor 1B (Rattus norvegicus) (UniProt P28564); experiment: Displacement of [125I]CYP from 5HT1B receptor in rat cerebral cortex assessed as remaining radioligand binding at 10 uM after 120 mins by scintillation counting method relative to control; type: tissue-based
[7] = target: Substance-K receptor (Homo sapiens) (UniProt P21452); experiment: Displacement of [125I]NKA from human recombinant NK2 receptor expressed in CHO cells assessed as remaining radioligand binding at 10 uM after 60 mins by scintillation counting method relative to control; type: cell-based
[8] = target: Muscarinic acetylcholine receptor M1 (Homo sapiens) (UniProt P11229); experiment: Displacement of [3H]pirenzepine from human recombinant muscarinic M1 receptor expressed in CHO cells assessed as remaining radioligand binding at 10 uM after 60 mins by scintillation counting method relative to control; type: cell-based
[9] = target: T1, Transient receptor potential cation channel subfamily A member 1; experiment: Agonist activity at rat TRPA1 expressed in tetracycline-inducible T-REx expression system transfected CHO cells by 45Ca2+ uptake assay; type: cell-based
[10] = target: Transient receptor potential cation channel subfamily A member 1 (Homo sapiens, UniProt O75762); experiment: Agonist activity at human TRPA1 expressed in tetracycline-inducible T-REx expression system transfected CHO cells by 45Ca2+ uptake assay; type: cell-based
Rattus norvegicus [11] = experiment: Unbound clearance in rat at 0.5 mg/kg, iv as single dose; type: ADME, organism-based; settings: in vivo
Outline: (§1)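 Single intravenous dose of 0.5 mg/kg given to rats, formulated in 100% DMSO.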

[12] = Half life in rat at 0.5 mg/kg, iv administered as single dose; type: ADME, organism-based; settings: in vivo; outline: as §1
[13] = Ratio of fCmax in rat at 30 mg/kg, po to IC50 for rat TRPA1 expressed in tetracycline-inducible T-REx expression system transfected CHO cells by 45Ca2+ uptake assay
[14] = Apparent permeability from apical to basolateral side in MDCK cells expressing control vector after 120 mins by LC-MS/MS analysis; type: ADME, cell-based, Canis lupus familiaris; settings: dog
MDR1 (human) = experiment: Efflux ratio of apparent permeability from basolateral to apical side over apical to basolateral side in MDCK cells expressing human MDR1 after 120 mins by LC-MS/MS analysis; type: ADME, cell-based, Canis lupus familiaris; settings: dog
Outline: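 Efflux ratio taken as Papp B→A / Papp A→B, measured in MDR1-transfected MDCK cells against MDCK vector-control cells.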

[15] = target: Transient receptor potential cation channel subfamily M member 8 (Rattus norvegicus) (UniProt Q8R455); experiment: Antagonist activity at rat TRPM8 assessed as inhibition of icilin-induced Ca2+ influx up to 10 uM preincubated for 2.5 mins followed by icilin addition measured for 1 min by luminescence assay
[16] = target: T1, Transient receptor potential cation channel subfamily A member 1; experiment: Antagonist activity at rat TRPA1 expressed in tetracycline-inducible T-REx expression system transfected CHO cells assessed as inhibition of hypo osmolarity buffer-induced 45Ca2+ uptake preincubated for 10 mins followed by hypo osmolarity buffer addition measured after 3 mins by TopCount microplate scintillator counting method; type: cell-based
Outline: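 Compound given 10 min at RT in Ham's F12/15 mM HEPES/0.1% BSA, final 2.0 nM–40 μM (1:3 steps); then hypo-osmolar buffer (final 100 mOsmol) with 45Ca2+ (final 10 μCi/mL), 3 min at RT. Cells washed three times in PBS/0.1 mg/mL BSA, then scintillation counted. Hypotonic uptake = 100%, 300 mOsmol/L buffer = 0%. POC fitted to a four-parameter curve for IC50.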

Plasma = experiment: Unbound plasma concentration in Harlan Sprague-Dawley rat model of AITC-induced flinching at 10 mg/kg, po at 1 hr; type: ADME, organism-based; settings: in vivo
Outline: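 Rats were given vehicle (2% HPMC/1% Tween-80) or compound orally at 1, 3, 10 or 30 mg/kg. After 1 h, 0.1% AITC was injected into one left ventral hind paw, and nocifensive flinching was recorded over the first minute. Unbound plasma concentration was measured at 1 h, n = 8 per dose. In vivo IC50/IC90 came from the exposure–response relationship across individual animals.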

[17] = Ratio of unbound plasma concentration in Harlan Sprague-Dawley rat model of AITC-induced flinching at 3 mg/kg, po to IC50 for rat TRPA1 expressed in tetracycline-inducible T-REx expression system transfected CHO cells by 45Ca2+ uptake assay; type: ADME, organism-based; settings: in vivo
Outline: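 Rats dosed orally at 1, 3, 10 or 30 mg/kg in 2% HPMC/1% Tween-80 vehicle. After 1 h, unbound plasma concentration measured (n = 8 per dose), intraplantar AITC (0.1%) given and flinching scored over the first minute. Unbound concentration divided by in vitro rat TRPA1 45Ca2+ IC50.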

Rattus norvegicus [18] = experiment: Binding affinity to TRPA1 in Harlan Sprague-Dawley rat model of AITC-induced flinching at 30 mg/kg, po in presence of AITC; type: functional, organism-based
[19] = target: 5-hydroxytryptamine receptor 2B (Homo sapiens) (UniProt P41595); experiment: Displacement of [3H]mesulergine from human recombinant 5HT2B receptor expressed in CHO cells assessed as remaining radioligand binding at 10 uM after 60 mins by scintillation counting method relative to control; type: cell-based
Rattus norvegicus [20] = species on record: Rattus norvegicus; experiment: Displacement of [3H]nitrendipine from L-type calcium channel dihydropyridine binding site in rat cerebral cortex assessed as remaining radioligand binding at 10 uM after 90 mins by scintillation counting method relative to control; type: tissue-based
Rattus norvegicus [21] = species on record: Rattus norvegicus; experiment: Displacement of [35S]TBPS from GABA gated chloride channel in rat cerebral cortex assessed as remaining radioligand binding at 10 uM after 120 mins by scintillation counting method relative to control; type: tissue-based
[22] = target: 5-hydroxytryptamine receptor 2A (Homo sapiens) (UniProt P28223); experiment: Displacement of [3H]ketanserin from human recombinant 5HT2A receptor expressed in HEK293 cells assessed as remaining radioligand binding at 10 uM after 60 mins by scintillation counting method relative to control; type: cell-based
[23] = target: 5-hydroxytryptamine receptor 6 (Homo sapiens) (UniProt P50406); experiment: Displacement of [3H]LSD from human recombinant 5HT6 receptor expressed in CHO cells assessed as remaining radioligand binding at 10 uM after 120 mins by scintillation counting method relative to control; type: cell-based
5-hydroxytryptamine receptor 6 (Homo sapiens), sequence (P50406 whole entry): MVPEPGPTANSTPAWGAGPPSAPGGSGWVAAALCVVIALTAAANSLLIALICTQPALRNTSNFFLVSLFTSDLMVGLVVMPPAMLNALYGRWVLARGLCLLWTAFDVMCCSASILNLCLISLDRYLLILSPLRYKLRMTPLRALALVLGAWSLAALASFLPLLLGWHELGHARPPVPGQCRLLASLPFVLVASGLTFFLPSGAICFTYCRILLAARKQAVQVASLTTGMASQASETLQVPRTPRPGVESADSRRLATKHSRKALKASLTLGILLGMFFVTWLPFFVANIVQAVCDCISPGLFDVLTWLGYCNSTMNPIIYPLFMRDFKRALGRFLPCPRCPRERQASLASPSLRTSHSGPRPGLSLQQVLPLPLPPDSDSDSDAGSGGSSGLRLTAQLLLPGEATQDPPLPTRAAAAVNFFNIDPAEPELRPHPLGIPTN

T1 sequence (Q6RI86 whole entry): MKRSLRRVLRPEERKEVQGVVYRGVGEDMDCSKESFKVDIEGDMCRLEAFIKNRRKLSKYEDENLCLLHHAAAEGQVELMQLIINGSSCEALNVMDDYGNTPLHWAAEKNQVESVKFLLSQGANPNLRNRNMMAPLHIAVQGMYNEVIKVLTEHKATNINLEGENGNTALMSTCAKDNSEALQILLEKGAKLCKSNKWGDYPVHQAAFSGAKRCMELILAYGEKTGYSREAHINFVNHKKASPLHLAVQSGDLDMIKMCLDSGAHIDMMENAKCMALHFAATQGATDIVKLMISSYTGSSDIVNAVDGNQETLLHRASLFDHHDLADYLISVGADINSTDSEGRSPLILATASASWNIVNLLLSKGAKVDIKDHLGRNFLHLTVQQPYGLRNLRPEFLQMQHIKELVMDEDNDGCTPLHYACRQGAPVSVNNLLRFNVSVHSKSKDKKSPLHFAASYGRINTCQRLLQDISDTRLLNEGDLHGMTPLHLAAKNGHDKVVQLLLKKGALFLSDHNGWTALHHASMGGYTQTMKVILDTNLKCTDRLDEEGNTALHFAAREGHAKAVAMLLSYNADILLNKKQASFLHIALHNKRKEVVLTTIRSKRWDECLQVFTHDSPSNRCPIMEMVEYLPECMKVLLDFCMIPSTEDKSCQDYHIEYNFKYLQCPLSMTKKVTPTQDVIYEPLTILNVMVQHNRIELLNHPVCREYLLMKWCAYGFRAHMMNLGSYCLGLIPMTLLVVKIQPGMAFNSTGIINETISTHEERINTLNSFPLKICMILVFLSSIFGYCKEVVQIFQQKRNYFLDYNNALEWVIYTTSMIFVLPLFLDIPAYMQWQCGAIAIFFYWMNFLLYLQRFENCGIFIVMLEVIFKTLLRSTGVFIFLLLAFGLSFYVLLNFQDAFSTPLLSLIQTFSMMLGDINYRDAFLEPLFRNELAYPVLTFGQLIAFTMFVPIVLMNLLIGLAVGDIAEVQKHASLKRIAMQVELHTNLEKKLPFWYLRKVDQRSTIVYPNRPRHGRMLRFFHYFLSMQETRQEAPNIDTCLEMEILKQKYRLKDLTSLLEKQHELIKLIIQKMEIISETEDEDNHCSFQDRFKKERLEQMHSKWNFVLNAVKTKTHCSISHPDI
Muscarinic acetylcholine receptor M1 (Homo sapiens), sequence (P11229 whole entry): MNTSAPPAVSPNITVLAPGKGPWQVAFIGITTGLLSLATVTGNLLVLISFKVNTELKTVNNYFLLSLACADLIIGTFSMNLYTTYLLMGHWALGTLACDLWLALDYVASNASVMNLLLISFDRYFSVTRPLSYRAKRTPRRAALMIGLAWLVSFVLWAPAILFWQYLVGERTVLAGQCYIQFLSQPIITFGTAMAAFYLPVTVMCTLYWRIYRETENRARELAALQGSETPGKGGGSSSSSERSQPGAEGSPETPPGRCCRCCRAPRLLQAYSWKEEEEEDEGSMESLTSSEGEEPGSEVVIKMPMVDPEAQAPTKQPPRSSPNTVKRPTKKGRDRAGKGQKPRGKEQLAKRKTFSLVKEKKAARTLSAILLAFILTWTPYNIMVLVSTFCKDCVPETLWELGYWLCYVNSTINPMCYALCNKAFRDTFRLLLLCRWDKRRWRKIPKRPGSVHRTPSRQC
5-hydroxytryptamine receptor 2A (Homo sapiens), sequence (P28223 whole entry): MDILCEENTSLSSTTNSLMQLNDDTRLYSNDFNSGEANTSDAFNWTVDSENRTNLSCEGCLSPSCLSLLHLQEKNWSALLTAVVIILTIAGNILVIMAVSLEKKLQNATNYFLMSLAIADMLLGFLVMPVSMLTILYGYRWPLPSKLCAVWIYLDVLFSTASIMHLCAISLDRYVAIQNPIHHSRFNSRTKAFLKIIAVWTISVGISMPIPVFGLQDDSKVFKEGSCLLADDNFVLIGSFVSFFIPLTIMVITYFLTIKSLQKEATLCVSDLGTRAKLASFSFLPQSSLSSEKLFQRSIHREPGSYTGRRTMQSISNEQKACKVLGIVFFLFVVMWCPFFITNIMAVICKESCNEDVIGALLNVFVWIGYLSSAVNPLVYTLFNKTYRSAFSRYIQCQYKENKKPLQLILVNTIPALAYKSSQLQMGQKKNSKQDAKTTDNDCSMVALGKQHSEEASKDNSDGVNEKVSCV
Adenosine receptor A3 (Homo sapiens), sequence (P0DMS8 whole entry): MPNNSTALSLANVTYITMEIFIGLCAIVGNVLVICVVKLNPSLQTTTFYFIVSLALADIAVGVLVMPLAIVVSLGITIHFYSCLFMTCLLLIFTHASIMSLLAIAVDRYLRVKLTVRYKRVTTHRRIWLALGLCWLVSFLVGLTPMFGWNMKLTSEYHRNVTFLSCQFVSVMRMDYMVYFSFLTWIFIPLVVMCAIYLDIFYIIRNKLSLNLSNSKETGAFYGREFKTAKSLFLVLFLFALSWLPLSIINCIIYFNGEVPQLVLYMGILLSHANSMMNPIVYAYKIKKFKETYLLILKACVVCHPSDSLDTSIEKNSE
Substance-K receptor (Homo sapiens), sequence (P21452 whole entry): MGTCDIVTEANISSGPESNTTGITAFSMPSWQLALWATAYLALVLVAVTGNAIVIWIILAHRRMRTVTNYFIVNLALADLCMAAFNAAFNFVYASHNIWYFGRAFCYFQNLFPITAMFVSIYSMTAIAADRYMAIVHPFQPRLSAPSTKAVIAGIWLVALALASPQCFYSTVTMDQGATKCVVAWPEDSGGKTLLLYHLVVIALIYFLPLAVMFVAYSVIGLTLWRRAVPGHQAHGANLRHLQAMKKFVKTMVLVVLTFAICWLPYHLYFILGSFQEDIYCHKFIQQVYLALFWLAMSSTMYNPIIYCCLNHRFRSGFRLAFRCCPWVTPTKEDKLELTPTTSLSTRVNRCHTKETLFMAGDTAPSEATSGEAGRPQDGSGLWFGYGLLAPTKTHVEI
Transient receptor potential cation channel subfamily A member 1 (Homo sapiens, UniProt O75762), sequence (O75762 whole entry): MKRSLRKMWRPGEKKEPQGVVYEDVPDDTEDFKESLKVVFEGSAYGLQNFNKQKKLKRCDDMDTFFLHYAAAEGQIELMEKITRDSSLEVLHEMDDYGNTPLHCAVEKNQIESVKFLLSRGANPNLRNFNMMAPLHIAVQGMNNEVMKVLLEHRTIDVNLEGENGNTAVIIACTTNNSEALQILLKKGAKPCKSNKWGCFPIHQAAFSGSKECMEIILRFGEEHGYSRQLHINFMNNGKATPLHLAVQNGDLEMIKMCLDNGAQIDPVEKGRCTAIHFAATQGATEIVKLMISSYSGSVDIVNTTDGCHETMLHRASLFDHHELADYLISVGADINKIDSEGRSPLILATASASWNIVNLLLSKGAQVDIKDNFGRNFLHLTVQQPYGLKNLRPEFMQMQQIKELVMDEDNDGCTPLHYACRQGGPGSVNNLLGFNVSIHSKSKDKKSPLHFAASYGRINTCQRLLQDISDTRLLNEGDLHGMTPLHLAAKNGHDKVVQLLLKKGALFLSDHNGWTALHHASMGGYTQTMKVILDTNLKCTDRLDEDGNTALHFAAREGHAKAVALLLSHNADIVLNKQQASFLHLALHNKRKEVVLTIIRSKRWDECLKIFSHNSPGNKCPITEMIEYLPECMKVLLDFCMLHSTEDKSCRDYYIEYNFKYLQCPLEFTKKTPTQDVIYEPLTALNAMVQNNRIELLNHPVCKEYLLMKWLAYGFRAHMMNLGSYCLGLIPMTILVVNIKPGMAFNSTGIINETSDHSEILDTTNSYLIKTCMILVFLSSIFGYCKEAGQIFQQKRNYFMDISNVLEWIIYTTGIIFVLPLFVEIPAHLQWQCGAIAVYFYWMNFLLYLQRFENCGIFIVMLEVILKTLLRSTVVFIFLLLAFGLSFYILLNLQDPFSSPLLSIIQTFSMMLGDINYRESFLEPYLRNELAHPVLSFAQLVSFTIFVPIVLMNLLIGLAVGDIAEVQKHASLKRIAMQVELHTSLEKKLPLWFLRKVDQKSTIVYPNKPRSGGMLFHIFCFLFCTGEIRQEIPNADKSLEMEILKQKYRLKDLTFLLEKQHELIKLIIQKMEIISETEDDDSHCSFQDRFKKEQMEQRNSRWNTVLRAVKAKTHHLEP
5-hydroxytryptamine receptor 2B (Homo sapiens), sequence (P41595 whole entry): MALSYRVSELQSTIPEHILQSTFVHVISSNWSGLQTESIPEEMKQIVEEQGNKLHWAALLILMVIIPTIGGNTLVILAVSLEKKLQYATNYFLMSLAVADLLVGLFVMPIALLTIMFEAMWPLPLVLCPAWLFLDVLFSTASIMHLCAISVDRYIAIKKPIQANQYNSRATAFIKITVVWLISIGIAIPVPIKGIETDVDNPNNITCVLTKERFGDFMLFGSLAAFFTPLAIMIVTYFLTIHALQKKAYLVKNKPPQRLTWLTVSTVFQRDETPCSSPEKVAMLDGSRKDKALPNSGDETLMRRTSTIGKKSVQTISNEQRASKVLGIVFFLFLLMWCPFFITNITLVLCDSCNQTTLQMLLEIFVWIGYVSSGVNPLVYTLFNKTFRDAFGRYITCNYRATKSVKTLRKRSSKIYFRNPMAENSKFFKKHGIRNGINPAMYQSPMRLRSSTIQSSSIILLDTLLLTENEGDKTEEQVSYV

Work on `Cn1cnc2ncn(Cc3nc(CCc4ccc(Cl)cc4)no3)c(=O)c21` yielded an Activity [1] greater than 77%, an Activity [2] greater than 77% and an Activity [3] greater than 77%. The IC50 [4] was 20 nM, the microsomal CLint [5] was less than 14 µL/min/mg and the Activity [6] was greater than 77%. It also gave an Activity [7] greater than 77%, an Activity [8] greater than 77% and an EC50 [9] greater than 40000 nM. For the same molecule, the EC50 [10] was greater than 40000 nM, the CL free (Rattus norvegicus [11]) was 150 mL/min/kg and the half-life [12] was 36 min. For the same molecule, the Ratio [13] was 31, the Papp A→B at 2 h [14] was 44.5 ×10⁻⁶ cm/s and the efflux ratio at 2 h (MDR1 (human)) was 1.3. The inhibition [15] was “inactive”, the IC50 [16] was 10 nM and the “Cp(f)” value (Plasma) was 580 nM. The Ratio [17] was 2.7, the Activity (Rattus norvegicus [18]) was “Active” and the Activity [19] was greater than 77%. It also gave an Activity (Rattus norvegicus [20]) greater than 77%, an Activity (Rattus norvegicus [21]) greater than 77% and an Activity [22] greater than 77%. The Activity [23] was greater than 77%.

Source: ChEMBL document CHEMBL3784976 (J Med Chem, 2016)
